Assay [1] concerns Mycobacterium tuberculosis. The assay is described as follows: Antimicrobial activity against Mycobacterium tuberculosis H37Ra by microplate alamar blue assay. It is filed as functional, organism-based. A general note: The colour change of resazurin is a common sign of viable cells or microbes.
Assay [2] concerns Plasmodium falciparum. Briefly: Antiplasmodial activity against multidrug-resistant Plasmodium falciparum K1. It is filed as functional, organism-based. In short, it runs like this:
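Parasites kept in continuous in vitro culture (Trager–Jensen method); activity assessed by a microculture radioisotope technique.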

The test system of assay [3] is Candida albicans. Briefly: Antifungal activity against Candida albicans by XTT assay. It is filed as functional, organism-based. A general note: Tetrazolium dyes change colour on reduction, which living cells bring about.
In assay [4] the test system is Vero. Briefly: Cytotoxicity against african green monkey Vero cells by sulforhodamine B assay. In kind it is cell-based. The settings on record: Chlorocebus sabaeus. In short, it runs like this: (§1)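 Cell lines used were KB (human oral epidermoid carcinoma), BC (human breast cancer), NCI-H187 (human small cell lung cancer) and Vero (African green monkey kidney fibroblasts). Cytotoxicity was read colorimetrically by the Skehan method, with ellipticine as the reference substance.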
(Sulforhodamine B stains cellular protein and so reports cell mass.)

Assay [5] concerns KB. Briefly: Cytotoxicity against human KB cells by sulforhodamine B assay. In kind it is functional, cell-based. In short, it runs like this: as §1
A short description of assay [6]: Cytotoxicity against human BC1 cells by sulforhodamine B assay. It is filed as functional, cell-based. In short, it runs like this: as §1
The test system of assay [7] is NCI-H187. Briefly: Cytotoxicity against human NCI-H187 cells by sulforhodamine B assay. It is filed as functional, cell-based. In short, it runs like this: as §1

The MIC is the lowest concentration that inhibits growth of the organism. Usually IC50 stands for the concentration that gives 50% inhibition.

In brackets after ≈: the same amount, converted by molar mass.

Molecule `C=C[C@]1(C)Cc2c(OC(C)=O)ccc(OC(C)=O)c2C[C@@H]1C(=C)C` registered a minimal inhibitory concentration (MIC) in assay [1] of 25 µg/mL (≈ 76.1 µM). Moreover, the half-inhibitory concentration (IC50) in assay [2] is 0.4 µg/mL (≈ 1.22 µM); in assay [3] it was above 20 µg/mL; in assay [4] it was 7.3 µg/mL (≈ 22.2 µM); in assay [5], 8.5 µg/mL (≈ 25.9 µM); in assay [6], 9.2 µg/mL (≈ 28 µM); in assay [7], 5.1 µg/mL (≈ 15.5 µM).
`C=C[C@@]1(C)CC2=C(C[C@H]1C(=C)C)C(=O)C=CC2=O` [Cordiachrome C] showed an MIC in assay [1] of 1.5 µg/mL (≈ 6.19 µM). Moreover, the half-inhibitory concentration (IC50) came out at 0.2 µg/mL (≈ 0.825 µM) in assay [2]; 4.6 µg/mL (≈ 19 µM) in assay [3]; 1.4 µg/mL (≈ 5.78 µM) in assay [4]; 1.5 µg/mL (≈ 6.19 µM) in assay [5]; 1.8 µg/mL (≈ 7.43 µM) in assay [6]; 0.2 µg/mL (≈ 0.825 µM) in assay [7].
The molecule `CO[C@H]1/C=C/O[C@@]2(C)Oc3c(C)c(O)c4c(O)c(c(/C=N/N5CCN(C)CC5)c(O)c4c3C2=O)NC(=O)/C(C)=C\C=C\[C@H](C)[C@H](O)[C@@H](C)[C@@H](O)[C@@H](C)[C@H](OC(C)=O)[C@@H]1C` [RIFAMPIN] had an IC50 in assay [1] of 0.0047 µg/mL (≈ 0.00571 µM).
In assay [3], `C[C@@H]1[C@H](O)[C@@H](C)/C=C/C=C/C=C/C=C/C=C/C=C/C=C/[C@H](O[C@@H]2O[C@H](C)[C@@H](O)[C@H](N)[C@@H]2O)C[C@@H]2O[C@](O)(C[C@@H](O)C[C@@H](O)[C@H](O)CC[C@@H](O)C[C@@H](O)CC(=O)O[C@H]1C)C[C@H](O)[C@H]2C(=O)O` [AMPHOTERICIN B] came in with a half-maximal inhibitory concentration (IC50) of 0.08 µg/mL (≈ 0.0866 µM).
Consider `C=C[C@]1(C)Cc2c(OC(=O)c3ccccc3)ccc(OC(=O)c3ccccc3)c2C[C@@H]1C(=C)C`, for which the lowest concentration to inhibit growth in assay [1] (MIC) was 200 µg/mL (≈ 442 µM). Also, the half-maximal inhibitory concentration (IC50) in assay [2] was above 20 µg/mL; in assay [3], above 20 µg/mL; in assay [4], above 50 µg/mL; in assay [5], above 20 µg/mL; in assay [6], above 20 µg/mL; in assay [7] it was above 20 µg/mL.
In the case of `Cc1c2ccncc2c(C)c2c1[nH]c1ccccc12` [ELLIPTECINE], the half-maximal inhibitory concentration (IC50) in assay [6] was determined as 0.2 µg/mL (≈ 0.812 µM); in assay [7] it was 0.3 µg/mL (≈ 1.22 µM).
In the case of `NNC(=O)c1ccncc1` [ISONIAZID], the IC50 in assay [1] was 0.05 µg/mL (≈ 0.365 µM).
In turn, `CC(C)=CCCC1(C)C=Cc2cc(O)ccc2O1` (stereo not drawn) [CORDIACHROMENE A] registered an MIC in assay [1] of 12.5 µg/mL (≈ 51.2 µM). Further, the IC50 was above 20 µg/mL in assay [2]; 11.2 µg/mL (≈ 45.8 µM) in assay [3]; above 50 µg/mL in assay [4]; above 20 µg/mL in assay [5]; above 20 µg/mL in assay [6]; above 20 µg/mL in assay [7].
On to `C/C(C=O)=C\CC/C(C)=C/Cc1cc(O)ccc1O` [ALLIODORIN], for which the MIC in assay [1] stood at 12.5 µg/mL (≈ 48 µM). Moreover, the 50% inhibitory concentration (IC50) in assay [2] was 3.1 µg/mL (≈ 11.9 µM); in assay [3], above 20 µg/mL; in assay [4], 14.1 µg/mL (≈ 54.2 µM); in assay [5], 12 µg/mL (≈ 46.1 µM); in assay [6], 10.3 µg/mL (≈ 39.6 µM); in assay [7] it was 2.2 µg/mL (≈ 8.45 µM).
On to `C/C1=C/CC/C(C)=C/CC2=C(C1)C(=O)C=CC2=O` [GLOBIFERIN], for which the minimum inhibitory concentration (MIC) in assay [1] is 6.2 µg/mL (≈ 25.6 µM). Besides, the IC50 is 2.1 µg/mL (≈ 8.67 µM) in assay [2]; above 20 µg/mL in assay [3]; above 50 µg/mL in assay [4]; above 20 µg/mL in assay [5]; above 20 µg/mL in assay [6]; 0.5 µg/mL (≈ 2.06 µM) in assay [7].
With `C=C1CCC[C@@]2(C)CC3=C(C[C@@H]12)C(=O)C=CC3=O` [CORDIACHROME B], in assay [1], inhibition of growth (MIC) required 12.5 µg/mL (≈ 51.6 µM). Moreover, the 50% inhibitory concentration (IC50) in assay [2] is 1.5 µg/mL (≈ 6.19 µM); in assay [3] it was 7.7 µg/mL (≈ 31.8 µM); in assay [4] it was 1.7 µg/mL (≈ 7.02 µM); in assay [5], 6 µg/mL (≈ 24.8 µM); in assay [6], 6.4 µg/mL (≈ 26.4 µM); in assay [7] it was 0.4 µg/mL (≈ 1.65 µM).
Consider `C/C(C=O)=C\CCC1(C)C=Cc2cc(O)ccc2O1` (stereo not drawn) [ELAEAGIN], for which, in assay [1], the minimum inhibitory concentration (MIC) came to 12.5 µg/mL (≈ 48.4 µM). For the same molecule, the half-inhibitory concentration (IC50) was 3.6 µg/mL (≈ 13.9 µM) in assay [2]; above 20 µg/mL in assay [3]; 20 µg/mL (≈ 77.4 µM) in assay [4]; above 20 µg/mL in assay [5]; above 20 µg/mL in assay [6]; 6.1 µg/mL (≈ 23.6 µM) in assay [7].
In assay [1], `NC[C@H]1O[C@H](O[C@H]2[C@H](O)[C@@H](O[C@H]3O[C@H](CO)[C@@H](O)[C@H](N)[C@H]3O)[C@H](N)C[C@@H]2N)[C@H](O)[C@@H](O)[C@@H]1O` [KANAMYCIN] returned a half-inhibitory concentration (IC50) of 2.5 µg/mL (≈ 5.16 µM).
In turn, `C[C@H]1[C@@H](O)O[C@@H]2O[C@@]3(C)CC[C@H]4[C@H](C)CC[C@@H]1[C@@]24OO3` [ARTENIMOL] yielded an IC50 in assay [2] of 0.0012 µg/mL (≈ 0.00422 µM).
